# Screening results as filed in PubChem.
# procasp7 counter – counter-screen: procaspase-7 (human) activation. AID 463210. recombinant procaspase-7, Ac-DEVD-pNA absorbance 405 nm; D23A/D198A/D206A triple mutant, cannot self-cleave; scale: DMSO 0, 5 µM enzyme 100. activation, % at 8.5 µM. 330,000 compounds, 0.093% hits;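 active means percent activation above the screen-wide mean plus 3 SD, cut at about 25% in these data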
#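 Material: Procaspase-7 triple mutant (PC-7 D3A) | Quantity: 2 µM procaspase-7 mutant as dispensed | Reagent: DEVD-pNA substrate | Times: 1 h preincubation, 2 h reaction | Technique: 405 nm absorbance of p-nitroaniline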
# procasp3 activ – activators of human procaspase-3. activation, % at 8.5 µM. 330,000 compounds, 0.11% hits. P42574. AID 463141. recombinant procaspase-3 D3A, Ac-DEVD-pNA absorbance 405 nm;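 active means activation above the mean of all tested compounds plus 3 SD, cut at about 21% in these data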;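 further: 0% = DMSO alone and 100% = DMSO wells spiked with extra 5 µM PC-3 D3A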
#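 material = Procaspase-3 D3A mutant | probe or stimulus = Ac-DEVD-pNA | compound = single dose, 8.5 µM nominal compound, 0.8% DMSO | timing = 1 h preincubation, 2 h reaction | measured by = 405 nm absorbance of p-nitroaniline, reads at 0 and 120 min | benchmarks = DMSO-only low control, 5 µM PC-3 D3A high control | repeats = singlicate, each compound tested once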
# HGIII-sPLA2 inh – Inhibits HGIII-sPLA2 liposome hydrolysis, primary screen; QFRET BODIPY PC-A2 liposome hydrolysis, fluorescence; AID 743126; 370,000 compounds, 0.56% hits; Q9NZ20; inhibition, % at 12.2 µM;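 active means inhibition above mean plus 3 SD of compounds lying within the high and low control bounds, cut at about 19% in these data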;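 further: 0% = median of test compound wells and 100% = no enzyme DMSO wells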
# PLCb3 inh – inhibitors of human phospholipase C beta3. inhibition, % at 12.2 µM. AID 720704. Q01970. 370,000 compounds, 0.18% hits. Purified PLC-beta3, fluorogenic substrate, fluorescence; in the data active means inhibition above about 11%;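 further: 0% = median of compound wells on plate and 100% = full blocker control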
# Target sequence (Q01970 whole entry, looked up): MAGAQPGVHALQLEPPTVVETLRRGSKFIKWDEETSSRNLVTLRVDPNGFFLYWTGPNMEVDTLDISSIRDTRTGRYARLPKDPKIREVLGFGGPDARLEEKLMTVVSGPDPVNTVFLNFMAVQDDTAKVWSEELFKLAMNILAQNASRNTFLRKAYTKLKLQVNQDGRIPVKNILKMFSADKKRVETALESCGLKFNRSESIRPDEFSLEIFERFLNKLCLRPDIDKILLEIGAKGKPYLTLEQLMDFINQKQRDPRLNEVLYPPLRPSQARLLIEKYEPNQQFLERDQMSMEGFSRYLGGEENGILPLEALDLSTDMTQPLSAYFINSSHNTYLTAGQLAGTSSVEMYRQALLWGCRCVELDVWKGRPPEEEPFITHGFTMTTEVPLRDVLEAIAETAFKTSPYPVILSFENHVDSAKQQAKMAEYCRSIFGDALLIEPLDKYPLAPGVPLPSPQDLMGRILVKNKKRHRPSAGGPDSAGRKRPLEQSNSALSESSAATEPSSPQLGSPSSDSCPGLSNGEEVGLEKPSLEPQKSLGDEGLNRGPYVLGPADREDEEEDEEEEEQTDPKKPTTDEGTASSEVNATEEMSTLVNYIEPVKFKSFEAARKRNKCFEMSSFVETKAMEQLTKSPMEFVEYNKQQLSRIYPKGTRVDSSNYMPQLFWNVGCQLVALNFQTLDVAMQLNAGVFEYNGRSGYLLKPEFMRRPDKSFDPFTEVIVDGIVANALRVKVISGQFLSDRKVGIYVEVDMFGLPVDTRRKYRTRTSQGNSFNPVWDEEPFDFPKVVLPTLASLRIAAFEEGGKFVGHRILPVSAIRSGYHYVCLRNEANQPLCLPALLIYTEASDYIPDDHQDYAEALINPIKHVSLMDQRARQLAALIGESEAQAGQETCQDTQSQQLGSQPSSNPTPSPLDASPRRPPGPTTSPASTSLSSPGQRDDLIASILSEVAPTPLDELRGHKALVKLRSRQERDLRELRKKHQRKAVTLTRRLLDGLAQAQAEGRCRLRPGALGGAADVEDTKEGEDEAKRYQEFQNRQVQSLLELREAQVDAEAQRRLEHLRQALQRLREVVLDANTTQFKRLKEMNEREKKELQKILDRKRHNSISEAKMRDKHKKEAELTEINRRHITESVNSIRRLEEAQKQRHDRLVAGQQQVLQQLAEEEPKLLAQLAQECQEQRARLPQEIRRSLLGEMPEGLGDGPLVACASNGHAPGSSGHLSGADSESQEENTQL
# Arr AP2 block – inhibitors of human beta-arrestin and AP2 interaction; FITC-arrestin peptide / GST-AP2 beads, flow cytometry; AP2 beta2 appendage carries R879A mutation; inhibition, % at 10 µM; 340,000 compounds, 0.31% hits;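 active means inhibition above a set limit, near 3 SD of compounds lacking own fluorescence, cut at about 54% in these data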;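 further: plate controls were DMSO wells for no effect and 5 µM unlabelled arrestin peptide for full effect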
#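 test system = AP2 appendage R879A on GSH beads | buffer or medium = PBS plus Tween 20 (0.05%) and BSA (0.1%) | incubation = 12 min plus 1 h, RT | detection = bead flow cytometry, FITC channel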
# PLC-gamma1 inh – blocks human PLC-gamma1 enzyme activity; purified PLC-gamma1, fluorogenic substrate, fluorescence; inhibition, % at 12.2 µM; 370,000 compounds, 0.84% hits; in the data active means inhibition above about 9.5%
# sPLA2 confirm – human GIII-sPLA2 inhibition, confirmation; 2,000 compounds, 34% hits; AID 743280; recombinant hGIII-sPLA2, BODIPY PC-A2 QFRET fluorescence; inhibition, % at 12.2 µM; shares compounds with HGIII-sPLA2 inh;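 active means mean inhibition across triplicates above the hit cutoff set in the earlier primary screen, cut at about 19% in these data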;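 further: 0% = enzyme with DMSO and 100% = DMSO wells lacking enzyme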
# BODIPY interf – 535nm fluorescence interference, HGIII-sPLA2 counter-screen. shares compounds with HGIII-sPLA2 inh. BODIPY FL product fluorescence interference, QFRET. inhibition, % at 12.2 µM. 2,000 compounds, 8.5% hits;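 active means average inhibition above the solvent-only control mean plus 3 SD, cut at about 6% in these data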;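 further: 0% = DMSO with substrate plus product and 100% = DMSO with substrate alone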
# An asterisk follows results filed as active; . = no result shown. Compounds with a hit are over-represented: about 1.9% of the library has one in this group of screens.
SMILES,procasp7 counter,procasp3 activ,HGIII-sPLA2 inh,PLCb3 inh,Arr AP2 block,PLC-gamma1 inh,sPLA2 confirm,BODIPY interf
C[C@@H]1[C@@H](c2ccccc2)c2cc3ccccc3nc2C(=O)C[C@@H]1C(=O)N1CCCC1,.,.,-5.7,-10.6,.,-7.5,.,.
CN(C)C(CNC(=O)c1cnc(Cl)c(Cl)c1)c1ccccc1 (stereo not given),14.9,1.8,20.7*,-6.8,-9.2,2.4,-2.7,-10.1
Cc1ccc(NC(=O)Nn2cnnc2)cc1,.,.,-2.0,-7.4,49.4,1.6,.,.
CCCC(=O)NC(c1ccc(C(C)C)cc1)c1ccc2cccnc2c1O (stereo not given),-12.5,3.1,19.7*,-16.4,-1.1,-7.3,17.5,-12.5
CN(C)c1ccc(NC(=O)NC2CCCCN(Cc3cccc(Cl)c3)C2=O)cc1 (stereo not given),.,.,15.7,-2.4,.,1.6,.,.
O=C(c1cc2ccccc2oc1=O)N1CCCCCCC1,4.9,7.1,7.8,-2.2,39.4,1.7,.,.
COC(=O)C1=NN(C(=O)c2ccccc2)C(O)(c2ccc([N+](=O)[O-])cc2)C1 (stereo not given),.,.,33.3*,-0.1,-18.6,1.5,56.6*,16.9*
CCn1c(/C=C/c2ccccc2C)nc2ccccc2c1=O,4.0,-6.7,6.2,-29.8,-20.6,-11.9,.,.
CC(CSc1nnnn1-c1ccccc1)Cn1c(N2CCCC2)nc2c1c(=O)[nH]c(=O)n2C (stereo not given),-0.2,4.2,20.8*,3.4,-7.6,6.7,-0.3,-20.8
CC1(C)Oc2ccc3ccc(=O)oc3c2C(/C=N/O)=C1Cl,0.1,8.3,21.2*,-42.3,-3.1,-25.0,7.9,-4.8
COc1ccc(C2Nc3ccc4ccccc4c3-c3c2c(=O)oc2ccccc32)cc1 (stereo not given),10.7,6.4,-14.1,-110.3,8.6,-75.4,.,.
COc1ccc(C(=O)NC(=S)NNC(=O)c2ccc(NC(=O)C(C)C)cc2)cc1,-14.8,-4.8,25.9*,-4.7,2.8,-2.9,27.0*,-5.2
COCCNC(=O)Cn1nc(-c2ccccc2)c2ccccc2c1=O,7.3,5.2,2.3,-3.8,-4.1,3.9,.,.
OCC(CCc1c[nH]c2ccccc12)c1c[nH]c2ccccc12 (stereo not given),.,.,35.1*,-114.5,.,-85.7,9.8,10.2*
CN(CC(=O)Nc1cccc(F)c1)C(=O)Cc1ccsc1,.,.,11.9,-4.7,.,-3.6,.,.
Cc1ccc2cc(C#N)c(SCC(=O)N3CCCc4ccccc43)nc2c1C,8.3,0.9,19.6*,-5.8,-7.5,-2.4,-2.7,-4.3
Cc1ccc(OC(=O)c2sc(Cl)nc2C)cc1C,8.2,4.4,21.5*,2.0,-0.2,4.3,0.0,-6.2
CCCn1nnc(NC(=O)c2ccc(OCC)c(Cl)c2)n1,9.3,-3.4,24.4*,3.0,2.2,1.7,-1.8,-7.0
CCCOC(=O)CCCCC1SCC(NC(=O)OC)C1NC(=O)OC (stereo not given),-3.8,-5.8,19.6*,0.3,0.5,-36.7,-2.2,-9.0
COc1cc(NC(=O)c2ccccc2)c(C)cc1NC(=O)CSc1nnc(COc2ccccc2)n1Cc1ccco1,.,.,-17.6,2.2,.,3.4,.,.
C/C(=N\NC(=O)Cc1csc(N2CCOCC2)n1)c1ccc(Cl)c(Cl)c1,5.6,1.8,-1.3,-5.5,6.4,-2.5,.,.
N#Cc1c(-c2cccs2)cc(C2CC2)nc1SCC(N)=O,-7.5,4.0,35.1*,-4.7,26.8,-0.8,12.4,-1.8
COc1cccc(-c2nnc(SCc3cc(C)ccc3C)n2Cc2ccco2)c1,.,.,-4.8,2.3,.,2.5,.,.
Cn1c(CSCc2ccccc2)n[nH]c1=S,4.5,-9.2,31.7*,-4.7,-4.3,2.4,7.0,-0.3
COC(=O)C(NC(C)=O)(Nc1ccc(C)cn1)C(F)(F)F (stereo not given),-0.1,-0.9,19.6*,-9.0,3.3,1.0,4.5,-5.7
SMILES,procasp7 counter,procasp3 activ,HGIII-sPLA2 inh,PLCb3 inh,Arr AP2 block,PLC-gamma1 inh,sPLA2 confirm,BODIPY interf
CCC1=NN(C(=O)c2ccccc2[N+](=O)[O-])C(O)(c2ccccc2)C1 (stereo not given),.,.,22.7*,4.2,.,-3.5,6.7,-1.2
Cc1ccc(C(O)P(=O)(OC2CCCCC2)OC2CCCCC2)cc1 (stereo not given),1.5,0.3,0.0,1.6,-4.4,5.6,.,.
CCc1ccc(N2C(=O)Nc3ccc(Br)cc3C2(O)C(=O)NCCN(C)C)cc1 (stereo not given),9.9,0.0,19.8*,-1.3,8.5,2.2,2.1,-5.8
COCC(=O)N(c1ccc(C(C)C)cc1)C1C=CS(=O)(=O)C1 (stereo not given),-3.1,7.4,19.3*,-2.6,-9.4,-1.1,-4.0,-8.3
CC(NC(=O)C(C(=O)c1cccc([N+](=O)[O-])c1)n1cc(Cl)ccc1=O)c1ccccc1 (stereo not given),1.2,3.6,24.5*,-3.7,-2.7,-0.7,-5.7,-5.6
COc1ccc2nc(Nc3ccc4c(c3)OCO4)sc2c1,-4.8,2.2,85.7*,8.3,31.7,8.0,-0.7,1.6
O=C(N[C@@H](Cc1ccccc1)C(=O)NCP(=O)(O)OC(Cc1ccccc1)C(=O)O)OCc1ccccc1 (stereo not given in full),.,.,5.2,-0.6,.,-0.9,.,.
O=C(c1cc(C2CC2)nn1-c1ccccc1)N1CCN(S(=O)(=O)c2ccccc2F)CC1,.,.,8.2,-4.7,.,4.0,.,.
C/C(=N\N=C\c1cccc(F)c1)c1nnn(-c2nonc2N)c1C,6.6,-2.0,20.5*,-4.5,-3.8,-0.2,-4.7,-6.8
CC(N)c1csc(NC(=O)c2cc(C(C)(C)C)nn2Cc2ccccc2)n1 (stereo not given),.,.,-2.3,-6.0,.,-3.5,.,.
CCOc1cc(CNc2ncc(-c3ccc(OC)cc3)n2C)ccc1O,-14.1,-9.3,20.1*,-8.7,1.4,-7.0,6.5,-16.9
Cc1cc(NS(C)(=O)=O)c(=O)n(Cc2cccc(C(F)(F)F)c2)c1,.,.,21.3*,-8.8,.,-3.7,17.3,-6.6
CC(SCC(=O)NC12CC3CC(CC(C3)C1)C2)C(=O)O (stereo not given),7.4,7.3,24.1*,-0.8,4.4,-0.2,-2.0,-3.5
Cc1cccc2nc(CSC(=N)N)c(Br)n12,-19.4,-10.6,23.6*,-15.2,-8.7,-10.4,11.0,-11.2
CC1=NN(c2ccccc2)C(=O)C1/C=C1/NC(=S)NC1=O (stereo not given),-13.1,-7.9,6.8,-8.0,11.2,-5.5,.,.
CSCc1cc(N(C)C)nc(SCc2ccc(Cl)c(Cl)c2)n1,-4.5,-16.7,20.9*,-5.9,6.4,0.0,-14.9,-14.2
O=C(NNC(=S)NCc1ccco1)c1ccc(Cl)s1,-9.2,-4.6,-14.1,-2.9,7.9,-8.2,.,.
Cc1occc1C(=O)N/N=C/c1c(O)ccc2ccccc12,-61.8,-26.1,22.7*,-19.9,31.6,-13.2,-1.1,2.1
O=C(CSc1nnc(-c2ccc(S(=O)(=O)N3CCCC3)cc2)o1)NCC1CCCO1 (stereo not given),1.5,3.1,2.7,-1.2,25.6,-1.2,.,.
O=C(OCC(=O)N1CCCC1)c1ccc(O)cc1,4.5,9.5,5.4,-7.4,-8.1,3.6,.,.
